Laboratory results as given in ChEMBL document CHEMBL4513216, “Probing the Open Global Health Chemical Diversity Library for Multistage-Active Starting Points for Next-Generation Antimalarials” (ACS Infect Dis, 2020).

assay: Toxicity liver stage against HepG2, at 10uM; type: cell-based; design: test concentration 10 uM, cell line HepG2-A16-CD81EGFP; conditions: human, HepG2-A16-CD81EGFP cells; read-out: INHIBITION
Outline: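 Uninfected HepG2-A16-CD81EGFP cells, 3 × 10^3 per well, 1536-well, plated on prespotted compound at 10 μM final, parasite-free screening media added to match infected plates; puromycin 10 μM positive, DMSO 0.5% negative; run in parallel with 48 h PbLuc assay at 37 °C, 5% CO2; viability by CellTiter-Glo luminescence, normalized to controls.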

Point of comparison: O=C(CN1CCCC1=O)N1CCC(O)(Cn2ccc3ccncc32)CC1, cytotoxicity at 10 µM -5.55%. Against it:
- Cc1csc2ncn(C(C)Cc3cccnc3)c(=O)c12 (configuration not stated) — higher, 6.9%
- COc1cccc(CNC(=O)N2CCCC(Cn3cc(CN)nn3)C2)c1 (configuration not stated) — higher, -2.07%
- CNc1cc(-c2ccncc2)ncn1 — lower, -13.9%
- CCS(=O)(=O)N1CCC2(CC1)CC(CC(=O)NC1CC1)c1ccccc12 (configuration not stated) — higher, -1.72%
- CN(C)C(=O)N1CCN(Cc2nnc(C(C)(C)C)o2)CC1 — higher, 0.278%
- CNc1nc(CNC(=O)Nc2cccc(C(C)OC)c2)cs1 (configuration not stated) — lower, -13.3%
- C[C@@H]1CN(C(=O)c2cnc(C3CC3)nc2)CC[C@@]1(O)C1CCOCC1 — lower, -13.9%
- N#CCc1ccc(NC(=O)Cn2cc(I)cn2)cc1 — higher, 8.44%
- CSc1ncccc1C(=O)N(C)CCc1scnc1C — higher, 4.23%
- COc1cc(Oc2ccc(C#N)cn2)ccc1CN1CCCC1 — higher, 32.2%
- NS(=O)(=O)c1cc(C(=O)N2CCCCC2)cs1 — higher, -0.174%
- O=C(c1cccnc1O)N(CCO)Cc1cc(Br)ccc1F — higher, 6.27%
- Cc1cccc(C(=O)N2C[C@@H]3OCCN(c4ncccn4)[C@@H]3C2)n1 — higher, 0.523%
- CN(Cc1nnc2ccccn12)C(=O)CCNC(=O)C(C)(C)C — higher, 12.5%
- Cc1nnsc1C(=O)NCc1cccnc1N1CCc2ccccc2C1 — higher, 10.8%
- Cc1cc(C(=O)N2C[C@@H]3COC[C@]3(c3nnc(C)o3)C2)on1 — higher, -0.505%
- Cc1cc(C)n(CC2CCCN2CC(=O)N(C)CCC#N)n1 (configuration not stated) — lower, -14.8%
- Cn1cc(CN2CCC[C@]3(C[C@H](Oc4ncccc4F)CO3)C2)cn1 — higher, 9.92%
- CN1CC(=O)N(c2ccccc2)Cc2c(NC3CC3)ncnc21 — higher, 6.86%
- CN(C)CCOCc1nnc2n1CCN(Cc1ccc(F)cc1)CC2 — lower, -5.63%
- NC(=O)C1CCCN1CCCc1ccc(Cl)cc1 (configuration not stated) — higher, 5.39%
- COCC(=O)N1CCC2(CC1)CN(c1cncnc1)C(=O)CO2 — lower, -78.6%
- O=C(c1ncn2c1CNS(=O)(=O)c1ccccc1-2)N1CCOCC1 — higher, 8.28%
- COc1ccc(OC)c(CNCc2c(C(C)C)nn(C)c2N(C)C)c1 — lower, -5.89%
- Cc1cc2cc(CNC(=O)c3cnn4c3OCCC4)ccc2[nH]1 — higher, 6.59%
- CN(C(=O)c1ccon1)[C@@H]1CCC[C@@H](Oc2ccccc2)[C@@H]1O — lower, -17.5%
- Cc1ccc(OCCC(=O)NC2CC(=O)N(C)C2)cc1C (configuration not stated) — lower, -9.25%
- CC(C)C(C)NC(=O)Nc1ccc(CC(N)=O)cc1 (configuration not stated) — higher, -3.36%
- Cn1nnnc1SCC1(O)CCCCC1 — higher, 1.06%
- Cc1ccc2c(c1)C(NC(C)C)CC21CCNCC1 (configuration not stated) — lower, -10.6%
- CCOC(=O)c1c(NC(=O)C2CCN(C(C)=O)CC2)sc(C)c1CC — higher, 10.9%
- Cc1cc(=O)[nH]cc1C(=O)N1Cc2ccccc2N(C)CC1C (configuration not stated) — higher, 0.305%
- COC(CNC(=O)c1cc(C)on1)c1ccccc1C (configuration not stated) — lower, -17.8%
- O=C([C@@H]1COC[C@H]2CN(c3ccncn3)C[C@H]21)N1CCCC1 — lower, -133%
- O=C(Cc1ccsc1)NC1CCc2c(ccc(=O)n2CC2CC2)C1 (configuration not stated) — higher, 8.88%
- COC(=O)[C@@H]1C[C@@H](O)CN1Cc1ccn(-c2ccc(F)cc2)n1 — higher, -5.17%
- CSc1cc2c(cc1NC(=O)NCC1CCOC1)OCCO2 (configuration not stated) — higher, -4.54%
- CCCn1nc2c(cc1=O)CN(Cc1ncc(C(C)(C)C)o1)CC2 — lower, -7.17%
- CNC(=O)C1CCCN(C(=O)c2ccccc2-n2cc(CN)cn2)C1 (configuration not stated) — higher, -2.3%
- COc1c(CNCc2ccnc(N(C)C)c2)c(C(C)C)nn1C — lower, -6.3%
- Cc1ccc(CN2CCn3c(COc4cccnc4)cnc3C2C)o1 (configuration not stated) — lower, -111%
- Cc1nc(NC(=O)C(C)S(C)(=O)=O)sc1Cc1ccc(F)cc1 (configuration not stated) — higher, 4.52%
- Cc1ccoc1C(=O)N1CC[C@H]2[C@H](C[C@@H](CN3CCCC3)N2C)C1 — higher, 4.42%
- Cc1cc(C)nc(N2CCC(C(=O)Nc3n[nH]c(C(C)C)n3)CC2)n1 — higher, 4.07%
- Cc1cc(=O)c(C(=O)N2CCC(C(O)Cc3ccccc3)CC2)c(C)[nH]1 (configuration not stated) — higher, 12.2%
- CCn1cc(SCC(=O)N2CCCC(O)(CO)C2)c2ccccc21 (configuration not stated) — higher, 6.37%
- COC(=O)c1ncccc1N1CCCC1 — higher, -3.1%
- Cn1ncc2c(=O)[nH]c(CN3CCCc4cc(F)ccc43)nc21 — lower, -8.23%
- Cc1cccc(CN2C[C@@H]3COC[C@]3(CNC(=O)c3ccccc3)C2)n1 — higher, -0.0606%
- Cc1nc2n(n1)CC(NCc1nc3ccccc3o1)CC2 (configuration not stated) — higher, -0.608%
- CCCn1cc(-c2cc(-c3c[nH]cn3)c(C#N)c(N)n2)c(C)n1 — higher, 10.3%
- CCC(O)(CNCc1ncc[nH]1)c1ccc(Br)cc1 (configuration not stated) — higher, 3.54%
- O=C(CCC(=O)NCc1cccc(Br)c1)NCCN1CCCC1 — higher, 10%
- Cn1cnc2c1CCN(Cc1csc(C3CCCC3)n1)C2 — lower, -12.3%
- CCOCC(=O)N1CCC[C@]2(C[C@@H](OCc3ccncc3)CO2)C1 — higher, 14.5%
- c1csc(CN2Cc3[nH]nc(COCC4CC4)c3C2)c1 — higher, 6.22%
- COc1ccc(C(=O)C2CCCN(Cc3ccccc3O)C2)c(OC)c1 (configuration not stated) — higher, 5.45%
- Cn1ccnc1CCNC(=O)C1CCCN(Cc2cccc(F)c2)C1 (configuration not stated) — lower, -6.87%
- CCCc1nc(C(=O)N2CCN(C(=O)c3ccc(OC)cc3)CC2)cs1 — higher, -3.07%
- COc1ccc(Cl)cc1-c1nc(N)nc(N)n1 — higher, 1.57%
- Cc1nn(C)c2nc(NCCOCCO)sc12 — higher, -5%
- COC(=O)Cn1ccc(NS(=O)(=O)c2ccc3c(c2)CCC3)n1 — higher, 10.6%
- CC(C)CN1CCNC(=O)C12CCN(C(=O)c1ccccn1)CC2 — higher, 5.25%
- CN(C)CCN1CCN(C)c2nc(-c3ccccc3)ncc2C1=O — lower, -11.6%
- N#Cc1ccc(N2CCC(OC3CCOCC3)CC2)cc1Cl — higher, 1%
- CCc1nnc(CNCC2CCN(CC(O)c3ccccc3)CC2)o1 (configuration not stated) — higher, -1.49%
- CCn1nc2c(cc1=O)CN(Cc1cc(C)on1)CC2 — higher, 0.341%
- Cc1cc(Nc2ccc(F)cn2)cc(C2CCN(Cc3ncc[nH]3)C2)n1 (configuration not stated) — lower, -8.26%
- COc1cnc(C2(O)CCN(C(=O)c3cccnc3)CC2)c(OC)n1 — higher, 0.41%
- CCO[C@H]1CN(C)C[C@@H]1NC(=O)c1cc(C)nc2c(C)c(C)ccc12 — higher, 1.64%
- Cc1noc(C)c1CN1C[C@@H](C(=O)O)[C@H](c2ccccc2)C1 — lower, -9.04%
- CCn1ncc2c1C(COCC1CC1)CN(S(=O)(=O)N(C)C)C2 (configuration not stated) — lower, -10.4%
- CN(C)Cc1ccccc1NC(=O)c1ccc(C#N)cc1 — higher, 4.2%
- CCC(CC)(CNC(=O)OC(C)(C)C)NC(=O)C1CCCO1 (configuration not stated) — higher, 1.41%
- CCOc1ccc(CNCCCn2ccnc2)cc1Br — lower, -6.81%
- O=C1CCc2cc(S(=O)(=O)NC(=O)c3ccc4c(c3)OCO4)ccc2N1 — lower, -17.8%
- Cc1ncsc1COC(=O)c1cccc2c1OCCO2 — higher, 1.37%
- CN1CCN(CC2(O)CCN(C(=O)CCc3ccccc3F)C2)CC1 (configuration not stated) — higher, -2%
- c1cnnc(N[C@@H]2CC[C@@H]3CN(Cc4ccc5cc[nH]c5c4)C[C@@H]32)c1 — higher, -0.423%
- CC(NC(=O)CN(C)S(C)(=O)=O)c1ccc(F)cc1 (configuration not stated) — higher, -4.36%
- Cc1nc2cc(=O)[nH]n2c(C)c1CNC(=O)C(C)Cc1ccccc1 (configuration not stated) — lower, -7.27%
- Cc1ncc2c(n1)CN(CCCc1ccccc1)CC2 — lower, -34.7%
- COCCN1CCC(c2nc3c([nH]2)CC(C)(C)CNC3=O)CC1 — higher, -3.13%
- Cc1ccc2nnc(C(=O)NCCCn3cccn3)nc2c1 — lower, -7.93%
- CC1(C)CNC(=O)c2nc(CCN3CCC(C(N)=O)CC3)[nH]c2C1 — higher, -1.35%
- COC(=O)c1ccc(CN2CCN(Cc3nc(C)no3)CC2)s1 — higher, 4.07%
- CN(Cc1cccc(F)c1)C(=O)CN1CCOC(Cn2cccn2)C1 (configuration not stated) — lower, -8.21%
- CC(C)N(C)Cc1ncn2c1CN(C(=O)C1CCCO1)CCC2 (configuration not stated) — lower, -103%
- O=C(NCCOc1ccc(Cl)cc1)N1CCS(=O)(=O)CC1 — higher, 0.89%
- CCCS(=O)(=O)N1Cc2nccn2CC(Cn2cncn2)C1 (configuration not stated) — higher, -0.158%
- CCCn1ccnc1CN1C[C@@H](NC(C)=O)[C@H](c2ccc(C)cc2)C1 — higher, 1.9%
- COCCn1ccc2c(C(=O)O)cccc21 — higher, -3.37%
- CC(C)(C)c1nc(NS(=O)(=O)c2ccccc2F)no1 — higher, -1.45%
- Cn1ccnc(Nc2ccc3c(c2)CCN3C(=O)c2cccnc2)c1=O — lower, -55%
- CNC(=O)C1CCCN(c2nc3c(-c4ccccc4)csc3c(=O)[nH]2)C1 (configuration not stated) — higher, -1.03%
- Cc1nn(CCO)c(C)c1-c1cc(C(C)(C)C)nc(N)c1C#N — higher, 4.93%
- CCC1CN(C(=O)c2ccccc2N2CCOCC2)CCN1C(C)C (configuration not stated) — higher, 7.72%
- CCCc1nnc(N2CCC(N3CCN(CCO)CC3)CC2)o1 — higher, -4.95%
- CC(C)NC(=O)CN1CCN(CC2CCOc3ccccc3C2)CC1 (configuration not stated) — higher, -1.72%
- Cc1nnc2n1CCN(C(C(N)=O)c1ccc(F)cc1)C2 (configuration not stated) — lower, -13.5%
- Cc1ccc(CNC(=O)Nc2nncs2)n1C — higher, -0.545%
- COC(=O)CCn1ccc(=O)c2ccc(OC)cc21 — higher, 17.1%
- CN1CCN(C(=O)c2csnn2)c2ccccc21 — higher, -1.15%
- N#Cc1ccc(OCC(O)CN2CCC(Cn3cccn3)CC2)cc1 (configuration not stated) — higher, -0.775%
- CN1CCc2c(C#N)c(NCc3ccco3)n3cnnc3c2C1 — lower, -13.7%
- Cc1cnn(CC2CN(Cc3nccn3CC(F)(F)F)CCO2)c1 (configuration not stated) — lower, -11.7%
- CN(Cc1ccc(Cl)s1)C(=O)CN(C)C1CCCc2ccccc21 (configuration not stated) — higher, 21.4%
- c1ccc2c(c1)COC1(CCCCC1)N2 — lower, -11.1%
- CC(C)CN1CCN(C(=O)CCn2cccn2)CC1 — higher, -5.45%
- CN1CCN(C(=O)c2cc[nH]c(=O)c2)Cc2ccccc21 — lower, -18.1%
- CCCc1noc(CN2CCC(NC(=O)c3ccc(C)s3)CC2)n1 — higher, -5.32%
